Data on 16 compounds can be found in ChEMBL document CHEMBL4699414, “Hit-to-lead optimization of novel benzimidazole phenylacetamides as broad spectrum trypanosomacides” (RSC Med Chem, 2020).

Series [1] in a line: Cytotoxicity against human HEK293 cells assessed as reduction in cell viability measured after 48 hrs by resazurin assay. Format: cell-based. The gist of the method: (§1)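 HEK293 cells from ATCC; Alamar Blue viability read-out run per earlier method.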
Series [2] has as its system Trypanosoma cruzi. Put plainly: Antitrypanosomal activity against recombinant Trypanosoma cruzi intracellular amastigotes expressing beta-galactosidase infected in mouse NIH/3T3 cells assessed as parasite growth inhibition incubated for 4 days by resorufin-beta-D-galactopiranoside substrate based fluorescence assay. To be noted: NIH3T3, 96 h. Type of series: functional, organism-based.

The nature of series [3]: Cytotoxicity against rat H9c2 cells assessed as reduction in cell viability. Format: cell-based.
Series [4] can be described thus: Cytotoxicity against human HepG2 cells assessed as reduction in cell viability measured after 48 hrs by CellTiter-Glo assay. Format: cell-based. In short, it runs like this:
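HepG2 human hepatoma cells from GSK Biological Reagents and Assay Development (Stevenage, UK); viability read-out per earlier method.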
For orientation: Cellular ATP, detected with luciferase, serves as a proxy for viable cell number.

A short description of series [5]: Lipophilicity, logP of the compound. Format: physicochemical. To be noted: octanol/water.
Series [6] in a line: Selectivity index, ratio of CC50 for mouse NIH/3T3 cells to IC50 for recombinant Trypanosoma cruzi intracellular amastigotes expressing beta-galactosidase infected in mouse NIH/3T3 cells assessed as parasite growth inhibition incubated for 4 days by resorufin-beta-D-galactopiranoside substrate based fluorescence assay. Format: toxicity, cell-based. To be noted: time 4 day, read-out: Ratio CC50/IC50.

A short description of series [7]: Selectivity index, ratio of CC50 for rat H9c2 cells assessed as reduction in cell viability to IC50 for Trypanosoma cruzi infected in rat H9c2 infected with trypomastigotes from parasite-infected monkey LLC-MK2 cells measured after 72 hrs by DRAQ5 DNA dye based microscopic imaging analysis. Type of series: toxicity. The note with it: read-out: Ratio CC50/IC50.
Series [8] can be described thus: Selectivity index, ratio of CC50 for human HEK293 cells assessed as reduction in cell viability measured after 48 hrs by resazurin assay to IC50 for Trypanosoma brucei brucei Lister 427 […] assessed as parasite growth inhibition measured after 48 hrs by alamar blue assay. Type of series: toxicity, cell-based. The note with it: read-out: Ratio CC50/IC50. On the technique in general: The colour change of resazurin is a common sign of viable cells or microbes.

Series [9] deals with Trypanosoma cruzi. The series can be described thus: Antitrypanosomal activity against Trypanosoma cruzi infected in rat H9c2 infected with trypomastigotes from parasite-infected monkey LLC-MK2 cells measured after 72 hrs by DRAQ5 DNA dye based microscopic imaging analysis. Type of series: functional, organism-based. The note with it: H9c2, 72 h.
The test system of the next series is HEK293. Put plainly: Cytotoxicity against human HEK293 cells assessed as reduction in cell viability measured after 48 hrs by resazurin assay relative to control. Format: cell-based. To be noted: hek293, 48 h. In short, it runs like this: as §1
The subject of series [10] is Trypanosoma brucei brucei. The series can be described thus: Antitrypanosomal activity against Trypanosoma brucei brucei Lister 427 assessed as parasite growth inhibition measured after 48 hrs by alamar blue assay. To be noted: Lister 427, 48 h.

One may read the CC50 as the concentration that lowers cell viability or growth by half. The term IC50 denotes the point on the concentration scale where inhibition reaches its midpoint. For orientation: logP means a log measure of how a compound divides between an organic and an aqueous phase. Regarding `CCCn1c(NC(=O)Cc2ccc(Cl)cc2)nc2ccccc21`, the CC50 at 48 h in series [1] was over 83 µM; in [4], over 50 µM. Besides, the IC50 with Trypanosoma cruzi [2] amounted to 0.63 µM. In addition, in series [3], the CC50 is over 50 µM. This compound also displayed a logP in series [5] of 4.7. Further, the selectivity ratio at 96 h in series [6] amounted to 79. In addition, the selectivity ratio at 72 h in series [7] stood at 40. For the same compound, the selectivity ratio at 48 h in [8] came to 50.

Regarding `CCCn1c(NC(=O)Cc2ccc(Cl)cc2)nc2cc(Cl)ccc21`, the IC50 in the series with Trypanosoma cruzi [9] was 0.5 µM; in series [10] it was 4.4 µM. For the same compound, in series [3], the 50% cytotoxic concentration (CC50) came out at 7.94 µM. The CC50 at 48 h in [4] was over 50 µM. In series [5], this compound registered a logP of 5.3. The Activity with HEK293 worked out at 84 µM.

As for `CCCn1c(NC(=O)Cc2ccccc2)nc2ccccc21`, the CC50 at 48 h in series [1] was over 83 µM; in series [4] it was over 50 µM. The figures for the IC50 (in the series with Trypanosoma cruzi [9]; in series [10]) were 4 µM and 4.1 µM, respectively. For the same compound, the CC50 in series [3] is over 50 µM. In addition, in [5], the lipophilicity (logP) was found to be 4.1.

Turning to `CCCn1c(NC(=O)Cc2ccc(OC)cc2)nc2ccccc21`, the results for the CC50 at 48 h in series [1] and in series [4] were over 83 µM and over 50 µM, respectively. Also, the IC50 in the series on Trypanosoma cruzi [9] stood at 3.2 µM; in series [10], 5.2 µM. Also, the CC50 in series [3] was over 50 µM. Further, the logP in series [5] came out at 4.

Consider `CCCn1c(NC(=O)Cc2ccc(OC(F)(F)F)cc2)nc2ccccc21`, for which the CC50 at 48 h was over 83 µM in series [1] and over 50 µM in series [4]. Besides, the IC50 in the series on Trypanosoma cruzi [9] turned out to be 1 µM; in series [10], 3.2 µM. Further, the CC50 in series [3] was found to be 10 µM. The compound further had a logP in series [5] of 5.6.

Consider `CCCn1c(NC(=O)Cc2ccccc2Cl)nc2ccccc21`, for which the CC50 at 48 h in [1] is 14 µM; in series [4] it was 25 µM. In addition, the half-maximal inhibitory concentration (IC50) with Trypanosoma cruzi [9] amounted to 2 µM; in [10], 2.3 µM. Also, the CC50 in [3] worked out at 25 µM. For the same compound, the logP in series [5] was 4.7.

For the compound `CCCn1c(NC(=O)Cc2cccc(C)c2)nc2ccccc21`, the CC50 at 48 h in series [1] is 15 µM; in series [4], over 50 µM. Besides, the IC50 in the series on Trypanosoma cruzi [9] worked out at 2 µM; in series [10], 3.6 µM. The CC50 in [3] is over 50 µM. In addition, the logP in series [5] was determined as 4.6.

Take `CCCn1c(NC(=O)Cc2ccccc2OC)nc2ccccc21`: the half-maximal cytotoxic concentration (CC50) at 48 h in series [1] is over 83 µM; in series [4], over 50 µM. For the same compound, the IC50 in the series with Trypanosoma cruzi [9] was 6.3 µM; in series [10], over 83 µM. Further, in series [3], the CC50 was found to be 13 µM. Moreover, the logP in [5] was determined as 4.

Consider `CCCn1c(NC(=O)Cc2ccc(Cl)cc2)nc2c(Br)cccc21`, for which the IC50 amounted to 10 µM in the series on Trypanosoma cruzi [9] and 19 µM in series [10]. Moreover, the CC50 in series [3] was over 50 µM. In series [4], the CC50 at 48 h is over 50 µM. Besides, the logP in series [5] is 5.5. In the series on HEK293, the Activity was 54 µM.

For the compound `CCCn1c(NC(=O)CCCc2ccccc2)nc2ccccc21`, the CC50 at 48 h in series [1] is over 83 µM; in series [4], over 50 µM. The IC50 in the series with Trypanosoma cruzi [9] worked out at 1.6 µM; in series [10] it was 2.4 µM. In series [3], the 50% cytotoxic concentration (CC50) was found to be 16 µM. Moreover, the logP in series [5] came out at 5.

As to `CCCCC(=O)Nc1nc2ccccc2n1CCC`, the CC50 at 48 h in [1] is 2.6 µM; in [4] it was over 50 µM. Moreover, the IC50 amounted to 13 µM with Trypanosoma cruzi [9] and 11 µM in [10]. In addition, the CC50 in [3] amounted to 25 µM. The compound also showed a logP in [5] of 3.9.

For the compound `CCCn1c(NC(=O)Cc2ccccc2F)nc2ccccc21`, the results for the CC50 at 48 h in series [1] and in series [4] were over 83 µM and over 50 µM, respectively. Moreover, the IC50 came out at 3.2 µM in the series on Trypanosoma cruzi [9] and 3.6 µM in series [10]. For the same compound, the CC50 in series [3] was over 50 µM. Further, the logP in [5] is 4.3.

On to `CCCn1c(NC(=O)Cc2cccc(Cl)c2)nc2ccccc21`, for which the values for the CC50 at 48 h in [1] and in [4] were 15 µM and over 50 µM, respectively. Besides, the figures for the IC50 (with Trypanosoma cruzi [9]; in series [10]) were 1.6 µM and 3.6 µM, respectively. Moreover, in [3], the CC50 was over 50 µM. This compound gave a logP in [5] of 4.7.

As for `CCCn1c(NC(=O)Cc2ccc(Cl)cc2)nc2cccc(C)c21`, the CC50 at 48 h in series [1] was over 83 µM; in [4], over 50 µM. Further, the IC50 in the series on Trypanosoma cruzi [9] worked out at 1.3 µM; in [10], 9.4 µM. The CC50 in series [3] was over 50 µM. The compound also displayed a logP in series [5] of 5.2.

Take `CCCCCn1c(NC(=O)Cc2ccc(Cl)cc2)nc2ccccc21`: the CC50 at 48 h in series [1] is over 83 µM; in series [4], over 50 µM. Also, the IC50 in the series on Trypanosoma cruzi [9] worked out at 1 µM; in series [10] it was 3.7 µM. Moreover, in series [3], the CC50 was over 50 µM. The logP in series [5] amounted to 5.6.

With `CCCn1c(NC(=O)Cc2cccc(F)c2)nc2ccccc21`, the figures for the CC50 at 48 h in series [1] and in series [4] were over 83 µM and over 50 µM, respectively. Besides, the IC50 was found to be 2 µM in the series with Trypanosoma cruzi [9] and 3.2 µM in series [10]. In series [3], the CC50 is over 50 µM. The compound further returned a logP in [5] of 4.3.
